Assay results as given in ChEMBL document CHEMBL1157223, “Lupeol long-chain fatty acid esters with antimalarial activity from Holarrhena floribunda” (J Nat Prod, 2006).
Values after ≈ are worked out from the molar mass of the structure shown. Values joined by “and” are separate entries in the source; they are usually repeats but may differ in a detail not shown here. Equal values may be shown once.

Experiments:
Plasmodium falciparum [1] = test: Antimalarial activity after 24 hrs against chloroquine-sensitive Plasmodium falciparum 3D7 by [3H]hypoxanthine uptake; format: functional, organism-based
Method in brief: (§1)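 Human type B+ erythrocytes at 2% parasitemia and 4% hematocrit in RPMI-1640 (0.5% Albumax II, 16 µM hypoxanthine, HEPES, glucose); after 30 min at 37 °C, drug was added to final 1% parasitemia and 2% hematocrit. Test range 7.8–500 µM, with chloroquine at 3.9–500 nM and final DMSO under 2%. Incubation was 24 h, then [3H]-hypoxanthine for 18–24 h more; filters were counted. IC50 came from curve fitting, quadruplicates, 2–3 runs.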

Plasmodium falciparum [2] = test: Antimalarial activity against chloroquine-resistant Plasmodium falciparum FCR3 Gambia as 24 hrs [3H]hypoxanthine uptake; format: functional, organism-based; conditions: FCR-3/Gambia; method in brief: as §1
Plasmodium falciparum [3] = test: Antimalarial activity after 48 hrs against Plasmodium falciparum W2 by [3H]hypoxanthine uptake
Plasmodium falciparum [4] = test: Antimalarial activity after 48 hrs against Plasmodium falciparum D6 by [3H]hypoxanthine uptake

C=C(C)[C@@H]1CC[C@]2(C)CC[C@]3(C)[C@H](CC[C@@H]4[C@@]5(C)CC[C@H](OC(=O)COCCCCCCCCCCCCCCCCCCCCCCCC)C(C)(C)[C@@H]5CC[C@]43C)[C@@H]12
IC50 (Plasmodium falciparum [1]): 135 µM | IC50 (Plasmodium falciparum [2]): 84 µM and 69000 µg/mL

C=C(C)[C@@H]1CC[C@]2(C)CC[C@]3(C)[C@H](CC[C@@H]4[C@@]5(C)CC[C@H](OC(=O)CC(O)CCCCCCCCCCCCCCCCC)C(C)(C)[C@@H]5CC[C@]43C)[C@@H]12 (stereo not given in full)
IC50 (Plasmodium falciparum [1]): 282 µM | IC50 (Plasmodium falciparum [2]): 269 µM

C=C(C)[C@@H]1CC[C@]2(C)CC[C@]3(C)[C@H](CC[C@@H]4[C@@]5(C)CC[C@H](O)C(C)(C)[C@@H]5CC[C@]43C)[C@@H]12 [LUPEOL]
IC50 (Plasmodium falciparum [1]): 106 µM and 45000 µg/mL | IC50 (Plasmodium falciparum [2]): 97 µM and 41000 µg/mL

OC(c1cc(C(F)(F)F)nc2c(C(F)(F)F)cccc12)C1CCCCN1 (stereo not given) [MEFLOQUINE]
IC50 (Plasmodium falciparum [3]): 28.5 µg/mL (≈ 75.3 µM) | IC50 (Plasmodium falciparum [4]): 2550 µg/mL (≈ 6740 µM)

C=C[C@H]1CN2CC[C@H]1C[C@H]2[C@H](O)c1ccnc2ccc(OC)cc12 [QUININE]
IC50 (Plasmodium falciparum [3]): 67 µg/mL (≈ 207 µM) | IC50 (Plasmodium falciparum [4]): 25 µg/mL (≈ 77.1 µM)
